# Experimental data gathered from unrelated publications.
# Lines come from different studies, so protocols differ.
# CYP3A7: Cytochrome P450 3A7 (CYP3A7, Homo sapiens, UniProt P24462)
SMILES,tested on,test,system,setting,endpoint,result
N#Cc1cnn2c(NC3CC3)cc(Nc3ccc(N4CCC[C@H](N)C4)c(-n4cnnc4)c3)nc12,,metabolic stability,"male CD-1 mouse, liver microsomes","5 µM, 30 min, pH 7.4",compound remaining,98%
N#C[C@@]12C[C@@H]1[C@@H](n1cnc3c(N[C@@H](C4CCC4)C4CC4)nc(I)nc31)[C@H](O)[C@@H]2O,,metabolic stability,"rat, liver microsomes",1 h,compound remaining,72.9%
COC[C@H]1C[C@@H](c2ncc(-c3ccc4c(c3)COc3cc5c(ccc6nc([C@@H]7CC[C@H](C)N7C(=O)[C@@H](NC(=O)OC)C(C)C)[nH]c65)cc3-4)[nH]2)N(C(=O)[C@H](NC(=O)OC)c2ccccc2)C1,CYP3A7,"enzyme activity, inhibitor, fluorescence",,"20 µM, 10 min, pH 7.4",inhibition,≥ 50%
O=[N+]([O-])c1ccc(/C=N/c2c(-c3ccccc3)nc3ccc(Cl)cn23)cc1,MT4,"cell growth or viability, MTT",,5 days,CC50,> 125 µg/mL
Cc1ccc(Cn2cc(C(=O)NN)c(=O)c3cc(Oc4ccccc4)ccc32)cc1,,metabolic stability,"male rat, liver microsomes","1 µM, 30 min",compound remaining,> 99%
C=C[C@@H]1C[C@]1(NC(=O)[C@@H]1C[C@@H](Oc2ncc(OC)c3ccc(Cl)cc23)CN1C(=O)[C@@H](NC(=O)OC(C)(C)C)C(C)(C)C)C(=O)NS(=O)(=O)C1CC1,CYP3A7,"enzyme activity, inhibitor, fluorescence",,"20 µM, 10 min, pH 7.4",inhibition,≥ 50%
N#Cc1cnn2c(Nc3cn(CCN4CCCC4)cn3)cc(Nc3cccc(-n4cnnc4)c3)nc12,,metabolic stability,"male CD-1 mouse, liver microsomes","5 µM, 30 min, pH 7.4",compound remaining,67%
O=c1[nH]cnc2c1ncn2[C@H]1CC[C@@H](CO)O1,MT4,"cell growth or viability, MTT",,5 days,CC50,> 50 µg/mL
C[C@@H](N)CN(C)c1ccc(Nc2cc(NC3CC3)n3ncc(C#N)c3n2)cc1-n1cnnc1,,metabolic stability,"male CD-1 mouse, liver microsomes","5 µM, 30 min, pH 7.4",compound remaining,84%
COC(=O)N[C@H](C(=O)N1CC2(CC2)C[C@H]1c1ncc(-c2ccc3c(c2)C(F)(F)c2cc(-c4ccc5nc([C@@H]6[C@H]7CC[C@H](C7)N6C(=O)[C@@H](NC(=O)OC)C(C)C)[nH]c5c4)ccc2-3)[nH]1)C(C)C,CYP3A7,"enzyme activity, inhibitor, fluorescence",,"20 µM, 10 min, pH 7.4",inhibition,≥ 50%
CCN(CCN)c1ccc(Nc2cc(NC3CC3)n3ncc(C#N)c3n2)cc1-n1cnnc1,,metabolic stability,"male CD-1 mouse, liver microsomes","5 µM, 30 min, pH 7.4",compound remaining,92%
O=[N+]([O-])c1ccccc1/C=N/c1c(-c2ccccc2)nc2ccc(Cl)cn12,MT4,"cell growth or viability, MTT",,5 days,CC50,> 125 µg/mL
